# Screens: PubChem, Broad Institute
# Statin myotox sup: protects C2C12 myotubes from simvastatin toxicity. rescue of ATP level, % at 7.49 µM. AID 602340. actives 0.78% (n = 330,000). ATP luminescence, 48 h; scaled: DMSO 0, geranylgeraniol control 100;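 active = mean ATP rescue above about 67%, or every replicate alone reaching that limit, limit read from the data, passing the limit was not always enough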;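 also: myotubes were challenged with 10 µM simvastatin during compound exposure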
# FN deposition inh: fibronectin deposition inhibition | AH1F fibroblasts, Alexa488-fibronectin deposition fluorescence, overnight | inhibition, % at 12.6 µM | actives 0.086% (n = 350,000) | AID 743247;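 active = mean inhibition across replicates of 30% or more, regardless of how many single replicates reach that level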;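 also: positive control wells lacked labelled fibronectin entirely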
#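 Material: AH1F fibroblast monolayer depositing Alexa488-labelled fibronectin into matrix | Input: 10000 AH1F cells/well | Medium: DMEM plus 2% serum, read in PBS | Reagent: Alexa488-fibronectin, 24 nM final in well | Compound dosing: One dose per compound, pinned | Schedule: 1 h adhesion, overnight exposure | Measured by: Fluorescence at 485 nm excitation, 525 nm emission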
# FGF22 binding: FGF22 (human) thermal shift binding | Q9HCT0 | recombinant FGF22 thermal shift, SYPRO orange fluorescence; percent of sucrose octasulfate shift, DMSO zero | activity (Tm shift, normalised), % at 9.99 µM | actives 1.5% (n = 340,000) | AID 651658;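 active = mean Tm shift, scaled 0 neutral to 100 positive control, at about 1.3% or above, every replicate too, limit read from the data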
# Target sequence (Q9HCT0 whole entry, looked up): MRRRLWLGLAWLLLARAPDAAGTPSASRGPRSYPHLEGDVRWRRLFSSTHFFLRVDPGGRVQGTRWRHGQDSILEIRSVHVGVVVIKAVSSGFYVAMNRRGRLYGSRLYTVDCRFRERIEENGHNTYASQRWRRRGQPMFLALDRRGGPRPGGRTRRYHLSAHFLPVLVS
# Ecoli rRNA inh: inhibitors of bacterial rRNA selective over humanized ribosomes. E. coli WT GFP vs humanized-ribosome RFP mutants, fluorescence, 24 h; hits give low values; DMSO median 0, no signal -100. actives 1.6% (n = 350,000). AID 720706. GFP signal change (wild-type ribosome), % (no concentration beside the values);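 active = significant combined selectivity score with lowered wild-type GFP, culture density cut under 30%, mutant RFP and density less affected; inactive = any of these conditions unmet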
# SIRT5 block: inhibitors of human sirtuin-5 desuccinylase. Purified SirT5, succinyl-peptide AMC, trypsin-coupled fluorescence. inhibition, % at 15 µM. Q9NXA8. actives 1.1% (n = 330,000); in the data active = inhibition above about 15%
# Target sequence (Q9NXA8 whole entry, looked up): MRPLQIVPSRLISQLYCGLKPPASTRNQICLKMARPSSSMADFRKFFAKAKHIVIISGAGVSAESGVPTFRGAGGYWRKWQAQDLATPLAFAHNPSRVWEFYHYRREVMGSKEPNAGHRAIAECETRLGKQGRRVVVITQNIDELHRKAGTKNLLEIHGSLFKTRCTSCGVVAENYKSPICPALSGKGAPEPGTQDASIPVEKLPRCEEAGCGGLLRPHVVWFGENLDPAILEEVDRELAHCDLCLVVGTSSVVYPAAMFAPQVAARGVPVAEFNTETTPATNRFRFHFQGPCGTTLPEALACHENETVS
# E-sel inducer: induces E-selectin expression in human endothelial cells | activation, % at 7.58 µM | P16581 | AID 686992 | HUVEC E-selectin immunofluorescence imaging; normalized: neutral wells 0, TNF-alpha wells 100 | actives 0.37% (n = 260,000);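 active = mean E-selectin-positive cell signal at least 10% of the positive control, reached in at least 60% of replicates, without over 20% cell loss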
#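 Test system: HUVEC | Signal: Immunofluorescence imaging | Read-out: Percent E-selectin-positive cells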
# An asterisk follows results filed as active; . = not tested or not shown. Shown are actives, neighbours in structure and some others; about 4% of the full set was active somewhere.
SMILES,Statin myotox sup,FN deposition inh,FGF22 binding,Ecoli rRNA inh,SIRT5 block,E-sel inducer
CCCCN(CCCC)S(=O)(=O)c1ccc(OC)c2ncccc12,65.7*,.,.,.,.,.
CO[C@@H]1CN(C)C(=O)c2ccc(NC(=O)c3ccc4c(c3)OCO4)cc2OC[C@H](C)N(CCC(F)(F)F)C[C@H]1C,1.3,-0.2,-0.5,-7.3,15.6*,-0.2
CS(=O)(=O)Nc1ccc2c(c1)[C@H]1C[C@H](CC(=O)N3CCc4ccccc4C3)O[C@H](CO)[C@H]1O2,0.7,.,0.3,1.9,-7.8,-0.5
CCO/C=C1/C(=O)N(c2ccccc2OC)C(=O)c2ccccc21,13.8,8.0,-0.1,3.2,3.7,2.7
O=C(COc1ccccc1)NCC(c1ccco1)N1CCN(c2ccccc2F)CC1 (configuration not stated),6.7,-3.8,-0.1,-13.6,-4.3,.
CCC1CN(C(=O)N2CCC(C(=O)Nc3ccccc3F)CC2)c2ccccc2O1 (configuration not stated),17.9,-0.5,-0.2,7.8,19.3*,-0.3
CCN(CC)c1ccc(S(=O)(=O)N2CCOCC2)cc1NC(=O)CN1C(=O)NC2(CCCC2)C1=O,.,-7.0,-0.1,6.8,-0.4,62.6*
O=C(C[C@@H]1C=C[C@H](NC(=O)C2CCC2)[C@H](CO)O1)NCc1ccccc1Cl,3.0,-8.2,0.7,0.0,-1.4,-0.1
O=C(CSc1nnc(-c2ccccc2)n1C1CCCCC1)Nc1ccc(S(=O)(=O)Nc2ccccn2)cc1,-58.0,.,.,.,.,.
COc1ccc(S(=O)(=O)Nc2ccc3c(c2)C(=O)N([C@H](C)CO)C[C@H](C)[C@H](CN(C)C(=O)Nc2cccc4ccccc24)OCCCC[C@@H](C)O3)cc1,-7.4,.,0.2,-0.1,.,-0.1
CC(C)C#Cc1cnc2c(c1)C(=O)N([C@@H](C)CO)C[C@H](C)[C@@H](CN(C)Cc1cccc(F)c1)O2,12.6,11.5,-0.2,-4.2,1.5,1.0
COCCNC(=O)CCSCc1ccccc1F,1.4,.,.,.,.,.
CN(C)c1ccc(/C=C/c2ccc3c4ccccc4ccc3[n+]2-c2ccccc2)cc1,-171.0,27.3,-0.1,-69.2,1.4,217.5*
O=C(Cc1ccccn1)NCC[C@H]1CC[C@H](NC(=O)c2ccccc2F)[C@H](CO)O1,4.3,-2.1,0.1,5.2,3.5,-0.4
C[C@@H]1CCCCO[C@@H](CN(C)C(=O)Nc2cccc3ccccc23)[C@@H](C)CN([C@H](C)CO)C(=O)c2cc(NS(=O)(=O)c3ccc(Cl)cc3)ccc2O1,94.4*,-0.3,-0.6,1.9,7.8,.
Cc1cccc2c1NC1(CCCC1)CC2C (configuration not stated),.,0.6,0.1,-0.5,-4.3,187.9*
COc1cccc(-c2ccc3c(c2)O[C@@H](CN(C)C(=O)c2ccccc2F)[C@H](C)CN([C@@H](C)CO)S3(=O)=O)c1,-65.7,.,-0.1,-7.2,20.1*,.
C[C@H](CO)N1C[C@H](C)[C@H](CN(C)CC2CC2)Oc2c(NC(=O)C3CC3)cccc2C1=O,-18.3,.,-0.3,2.6,-2.5,64.1*
COCC(=O)N(C)C1(c2nnnn2CCOC(=O)Nc2cccc3ccccc23)CCCC1,97.6*,.,.,.,.,.
Cc1cc2nnc(SCC(=O)N(C)C3CCS(=O)(=O)C3)n2c2ccccc12 (configuration not stated),.,-3.1,43.1*,-5.4,4.7,3.8
O=C1CC(c2ccccc2)=Nc2ccccc2N1Cc1ccccc1,.,5.9,-0.1,-13.7,-3.4,.
CCN(CC)CCN(C(=O)c1ccc2c(c1)OCCO2)c1nc2c(Cl)cccc2s1,-7.7,.,0.1,-22.0*,-3.0,-0.5
CC(C)(C)c1ccc(NC(=O)CSc2n[nH]c(=O)n2C2CC2)cc1,-8.3,2.1,-0.2,0.7,-0.8,-1.2
O=S(=O)(N[C@H]1CC[C@@H](CCn2cc(C3CC3)nn2)O[C@@H]1CO)c1ccc(F)cc1,14.1,.,-0.1,4.6,-1.3,-0.4
Cc1csc(NC(=O)Cc2c[nH]c3ccccc23)n1,3.9,.,.,.,.,.
SMILES,Statin myotox sup,FN deposition inh,FGF22 binding,Ecoli rRNA inh,SIRT5 block,E-sel inducer
COc1ccc(S(=O)(=O)Nc2cccc3c2O[C@@H](CN(C)C(=O)Nc2c(C)noc2C)[C@H](C)CN([C@@H](C)CO)C3=O)cc1,15.9,.,-0.1,-0.3,-2.1,-10.0
c1ccc(-n2cnnc2SCc2cn3cccnc3n2)cc1,85.9*,.,.,.,.,.
C=CCNC(=O)Nc1ccc(Cl)cn1,.,-2.2,43.0*,-2.2,-1.0,1.5
CC1(C)Cc2ccccc2C(=NCC(=O)O)N1,.,8.9,43.1*,3.8,-0.2,.
O=C(COC(=O)c1n[nH]c2ccccc12)c1cccc(Br)c1,-0.8,-5.6,-0.1,-38.2*,-3.0,2.9
O=C(Cc1ccccn1)N[C@@H]1CC[C@@H](CCn2cc(-c3cccnc3)nn2)O[C@H]1CO,0.1,.,-0.4,0.2,-5.6,-0.1
COc1cc(/C=C/C(=O)c2ccccc2O)cc(OC)c1OC,5.4,.,0.1,-16.9*,-2.5,.
Cc1cc(C)n2nc(SC(C)C(=O)N3CC(C)OC(C)C3)nc2n1 (configuration not stated),8.5,-15.2,43.1*,2.8,.,0.0
CNC(=S)NCCc1ccc(OC)cc1,.,-11.5,43.4*,.,0.3,.
O=C(C[C@H]1CC[C@@H](NC(=O)Nc2ccccc2F)[C@@H](CO)O1)NCc1ccccc1,6.6,.,0.0,-3.9,-1.7,-0.2
Cc1cc2oc(C(=O)Nc3ccc(S(=O)(=O)Nc4nccs4)cc3)cc(=O)c2cc1Cl,.,-2.6,.,.,.,.
CNC[C@H]1OCCCC[C@@H](C)Oc2ccc(NC(=O)c3ccncc3)cc2C(=O)N([C@@H](C)CO)C[C@@H]1C,21.0,.,0.3,6.5,4.5,-0.2
CS(=O)(=O)c1ncc(Cl)c(C(=O)Nc2ccc(OC(F)F)cc2)n1,117.0*,.,.,-53.6,-0.6,.
Cc1ccc(S(=O)(=O)N(C)C[C@@H]2OCCCC[C@H](C)Oc3ccc(NS(=O)(=O)c4ccc(F)cc4)cc3C(=O)N([C@H](C)CO)C[C@H]2C)cc1,0.8,-4.8,-0.3,-0.1,22.2*,0.0
COCC(=O)N1C[C@H](C)[C@@H](OC)CN(C)C(=O)c2cc(NC(=O)c3ccccc3)ccc2OC[C@H]1C,3.7,7.6,-0.1,1.5,.,-0.1
CCOC(=O)c1nnc(-c2ccc(C)cc2)nc1Sc1ccc(Cl)cc1,109.2*,.,.,.,.,.
CCC(=O)Nc1ccc2c(c1)C(=O)N(C)C[C@@H](OC)[C@@H](C)CN(Cc1cccnc1)[C@H](C)CO2,1.7,-4.1,-0.2,-1.1,-3.2,0.1
O=S(=O)(Nn1cnnc1)c1ccc2ccccc2c1,-1.9,-6.3,43.3*,15.2,1.0,.
CCS(=O)(=O)N[C@H]1CC[C@@H](CC(=O)Nc2ccc(-c3ccccc3)cc2)O[C@@H]1CO,10.8,5.1,1.1,-1.9,0.2,0.2
NS(=O)(=O)c1ccc(CCNC(=O)/C=C/c2ccc([N+](=O)[O-])cc2)cc1,.,-0.8,42.0,-17.9*,0.3,.
